# Measured values from different studies.
# Protocols differ between the studies behind these lines.
# Target: Serine/threonine-protein kinase 38-like (STK38L, Homo sapiens, UniProt Q9Y2H1)
Structure (SMILES),test,conditions,remaining binding
CN(C)c1nccc(-c2cnc3ncccn23)n1,binding,1 µM,100%
COc1cnc(Nc2cccc(S(N)(=O)=O)c2)nc1N1CCN(c2ccccc2)C(=O)C1,"binding, competition with immobilised ligand",1 µM,100%
CN(C)C(=O)Cn1cc(-c2nc(C3(c4ccc(-c5cnc(N)nc5)cc4)CC3)no2)cn1,"cell-free assay, competition with immobilised ligand",1 µM,81%
CN(C)c1nccc(-c2cnn3ncccc23)n1,binding,1 µM,85%
COc1ccc2c(c1)O[C@@H](c1ccc(OC)c(OC)c1)C[C@H]2NC(=O)C1(c2ccc3c(c2)OC(F)(F)O3)CC1,"cell-free assay, competition with immobilised ligand",1 µM,100%
O=C(NCCCN1CCOCC1)c1ccc(Nc2nccc(-c3cc4ccccc4s3)n2)cc1,"binding, competition with immobilised ligand",1 µM,100%
Nc1ncc2c(n1)-c1c([nH]c3ccc(C#CC4CC4)cc13)CCCC2,"binding, competition with immobilised ligand",1 µM,100%
C[C@@H](c1ccc(-n2cnc3c(N)ncnc32)cc1)N1CCc2nn(C)c(Cc3ccccc3)c2C1=O,"binding, competition with immobilised ligand",0.1 µM,80%
CN(CCCC(F)(F)F)c1nccc(-c2cnn3ncccc23)n1,binding,1 µM,100%
COc1cnc(Nc2cccc(S(N)(=O)=O)c2)nc1N1CCN(c2ccccc2)CC1,"binding, competition with immobilised ligand",1 µM,96%
C[C@H]1CCN(c2nccc(-c3cnn4ncccc34)n2)C1,binding,1 µM,83%
O=C(c1ccc(Nc2ncc(Cl)c(-c3cc4ccccc4s3)n2)cc1)N1CCC(N2CCCC2)CC1,"binding, competition with immobilised ligand",1 µM,74%
O=C(Nc1c[nH]nc1C(=O)NC1CCNCC1)c1cc(F)cc(F)c1,"binding, competition with immobilised ligand",1 µM,93%
O=C(NC[C@@H]1[C@H]2CN(C(=O)OCc3cc(C(F)(F)F)cc(C(F)(F)F)c3)C[C@@H]12)c1ccc2[nH]nnc2c1,"cell-free assay, competition with immobilised ligand",1 µM,45%
COc1ccnn2ncc(-c3ccnc(N(C)C)n3)c12,binding,1 µM,96%
Cc1nccc(COC(=O)N2C[C@@H]3[C@@H](CNC(=O)c4ccc5[nH]nnc5c4)[C@@H]3C2)n1,"cell-free assay, competition with immobilised ligand",1 µM,70%
CC1CCCN1c1nccc(-c2cnn3ncccc23)n1 (stereo not shown),binding,1 µM,100%
N#CC1(c2ccccn2)CCN(Cc2cc(C(=O)N3CCCC3)c(=O)n3ccccc23)CC1,"cell-free assay, competition with immobilised ligand",1 µM,90%
N[C@@H]1CCN(c2nccc(-c3cnn4ncccc34)n2)C1,binding,1 µM,100%
O=C(c1ccc(Nc2nccc(-c3cc4ccccc4s3)n2)cc1)N1CCC(N2CCCC2)CC1,"binding, competition with immobilised ligand",1 µM,94%
Cc1cc(C)c(-n2ccn3nc(-c4cccnc4)cc23)cc1NC(=O)c1cc(C#N)cc(S(F)(F)(F)(F)F)c1,"binding, competition with immobilised ligand",0.1 µM,98.9%
c1cncc(-c2cccc(Nc3nccc(NC4CCCCC4)n3)c2)c1,"binding, competition with immobilised ligand",10 µM,100%
